Measurements pooled from the literature.
Target: Tyrosine-protein kinase Blk (BLK, Homo sapiens, UniProt P51451)

SMILES | read-out | method | concentration | remaining binding [%]
Cc1cnn2ncc(-c3ccnc(N(C)C)n3)c2c1 | binding | – | 1 µM | 28
COc1ccc2c(O[C@@H]3C[C@H]4C(=O)N[C@]5(C(=O)O)CC5/C=C\CCCCC[C@H](NC(=O)OC5CCCC5)C(=O)N4C3)cc(-c3csc(NC(=O)C(C)C)n3)nc2c1C (stereo partly shown) | cell-free assay | competition with immobilised ligand | 1 µM | 97
N[C@H]1CCN(c2nccc(-c3cnn4ncccc34)n2)C1 | binding | – | 1 µM | 100
O=C(N1CCS(=O)(=O)CC1)N1C[C@H](c2ccc(OC(F)(F)F)cc2)C[C@H](c2nc(C3CC3)no2)C1 | cell-free assay | competition with immobilised ligand | 1 µM | 100
Nc1ncc2c(n1)-c1c([nH]c3ccc(C#CC4CC4)cc13)CCCC2 | binding | competition with immobilised ligand | 1 µM | 100
COc1cnc(Nc2cccc(S(N)(=O)=O)c2)nc1N1CCN(c2ccccc2)CC1 | binding | competition with immobilised ligand | 1 µM | 80
O=C(NCCCN1CCOCC1)c1ccc(Nc2ncc(Cl)c(-c3ccc(Cl)s3)n2)cc1 | binding | competition with immobilised ligand | 1 µM | 100
CC1CCCN1c1nccc(-c2cnn3ncccc23)n1 (stereo not shown) | binding | – | 1 µM | 100
Cc1nc(C2CCN(C(=O)c3ccc(OC(F)(F)F)cc3N)CC2)c2ncc(N3CCN(C)CC3)cc2n1 | cell-free assay | competition with immobilised ligand | 1 µM | 97
C=CC(=O)N1CCC(C(=O)NCC(=O)N2CCN(c3nc(-c4cnc(N)nc4C(F)F)nc(N4CCOCC4)n3)CC2)CC1 | binding | competition with immobilised ligand | 1 µM | 100
CN(c1nccc(-c2cnn3ncccc23)n1)C1CC1 | binding | – | 1 µM | 100
Cn1nc(C(F)(F)F)cc1-c1cnc(N2CCc3cc(S(=O)(=O)Nc4c(F)cc(Cl)cc4F)cc(N4CCCC4=O)c32)nc1 | cell-free assay | competition with immobilised ligand | 1 µM | 100
CNC(=O)[C@@H]1CC[C@@H](n2c(-c3ccc4cnccc4c3)nc3ccc(C(=O)NCc4cccc(C(N)=O)c4)cc32)C1 | binding | competition with immobilised ligand | 1 µM | 91
CN(C)c1nccc(-c2cnn3ncccc23)n1 | binding | – | 1 µM | 100
O=C(NCCCN1CCOCC1)c1ccc(Nc2nccc(-c3cc4ccccc4s3)n2)cc1 | binding | competition with immobilised ligand | 1 µM | 100
CN([C@@H]1CCc2c(CC(=O)O)c3cc(S(C)(=O)=O)ccc3n2C1)S(=O)(=O)c1ccc(F)cc1 | cell-free assay | competition with immobilised ligand | 1 µM | 99
FC(F)(F)Oc1cccc(-c2cnc3ccc(-c4ccncc4)nn23)c1 | cell-free assay | competition with immobilised ligand | 5 µM | 51
C[C@@H]1CCN(c2nccc(-c3cnn4ncccc34)n2)C1 | binding | – | 1 µM | 100
O=C(c1ccc(Nc2ncc(Cl)c(-c3ccc(Cl)s3)n2)cc1)N1CCC(N2CCCC2)CC1 | binding | competition with immobilised ligand | 1 µM | 100
CO[C@@H](C)c1c(Nc2ccc([C@@H](N(C)C(=O)C3CCS(=O)(=O)CC3)C(F)(F)F)cc2)cnc2cc(Cl)nn12 | cell-free assay | competition with immobilised ligand | 1 µM | 56
CN(CCCC(F)(F)F)c1nccc(-c2cnn3ncccc23)n1 | binding | – | 1 µM | 91
O=C(Nc1c[nH]nc1C(=O)NC1CCNCC1)c1cc(F)cc(F)c1 | binding | competition with immobilised ligand | 1 µM | 83
